These results are taken from article PMC7127848 (Drug Design, Development and Therapy, 2020).

A short description of data set [1]: Microsome metabolic stability and predicted hepatic clearance. The class given is in vitro ADME. The following applies: human, liver microsomes, pH 7.4. The procedure, abridged:
(§1)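 Liver microsomes (0.5 mg/mL) incubated with 3 µM test compound in 50 mM phosphate buffer, pH 7.4. After 3 min pre-incubation at 37°C, 5 mM NADPH started the reaction. Samples at 0, 5, 15, 30, 45 and 60 min, quenched in acetonitrile with internal standard, then LC-MS/MS. NADPH-free controls sampled at 0 and 60 min.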

A short description of data set [2]: Stability in plasma. It counts as in vitro ADME. The following applies: human. The procedure, abridged: (§2)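 Test compound at 1 μM incubated at 37°C for up to 4 h in plasma. Sources: CD-1 mouse, SD rat (fresh, from male rats), monkey or human. Aliquots at set times quenched with acetonitrile containing clioquinol as internal standard. Centrifuged at 18,879 rcf for 5 min, and supernatant assayed by LC-MS/MS for compound remaining.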

The next data set deals with T1, CYP2C8 (Homo sapiens, UniProt P10632).
T1 sequence (P10632 1-490): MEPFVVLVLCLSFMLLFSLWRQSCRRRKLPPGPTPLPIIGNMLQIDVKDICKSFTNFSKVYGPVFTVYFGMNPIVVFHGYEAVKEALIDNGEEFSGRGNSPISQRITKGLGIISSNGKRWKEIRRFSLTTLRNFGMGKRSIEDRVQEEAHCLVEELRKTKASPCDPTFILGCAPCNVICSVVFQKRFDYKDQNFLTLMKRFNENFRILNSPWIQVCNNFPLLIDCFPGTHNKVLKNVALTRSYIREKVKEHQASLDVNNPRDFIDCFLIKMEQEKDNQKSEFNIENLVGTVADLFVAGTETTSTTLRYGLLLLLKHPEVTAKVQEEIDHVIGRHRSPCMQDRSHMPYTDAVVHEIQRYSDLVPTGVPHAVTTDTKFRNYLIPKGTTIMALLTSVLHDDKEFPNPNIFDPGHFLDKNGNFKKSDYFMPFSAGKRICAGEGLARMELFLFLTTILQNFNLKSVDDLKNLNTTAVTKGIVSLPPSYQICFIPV
The data set can be described thus: CYP reaction phenotyping with rhCYP. It counts as in vitro ADME. To be noted: rhCYP2C8. In outline:
(§3)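 Recombinant human CYP (200 pmol) with 1 µM test compound in 100 mM K2HPO4/10 mM MgCl2, pH 7.4, pre-incubated. Reaction started with 1 mM NADPH. DMSO kept ≤0.1% v/v and acetonitrile ≤1% v/v. Samples at 0, 5, 15, 30 and 60 min, stopped with acetonitrile containing internal standard, then centrifuged. Negative controls lacked NADPH, used insect control cells, or both.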

The nature of data set [3]: Microsome metabolic stability and predicted hepatic clearance. It counts as in vitro ADME. The following applies: CD-1, mouse, liver microsomes, pH 7.4. The procedure, abridged: as §1
A short description of data set [4]: Pharmacokinetics and bioavailability in SD rats. The class given is in vivo. To be noted: Sprague-Dawley, rat, plasma. The procedure, abridged:
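Male SD rats (300–350 g), cannulated under anesthesia the day before, n = 3 per group. Single dose of 2 mg/kg IV bolus, 20 mg/kg PO (fasted ≥12 h) or 10 mg/kg SC. Co-solvent formulation diluted 5-fold with saline (IV, SC) or water (PO). Blood taken 0.08–48 h, plasma by LC-MS/MS. Non-compartmental analysis; F from dose-normalised extravascular versus IV AUC.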

Data set [5] can be described thus: Microsome metabolic stability and predicted hepatic clearance. It counts as in vitro ADME. The following applies: cynomolgus monkey, liver microsomes, pH 7.4. In outline:
as §1

Assay in data set [6]: as above
It counts as in vitro ADME. The following applies: Sprague-Dawley (SD), rat, liver microsomes, pH 7.4. The procedure, abridged:
as §1
Background: Liver microsomes are a subcellular fraction often used to study metabolism.

In data set [7] the test system is Mycobacterium tuberculosis. To be noted: cited from earlier work.
The nature of data set [8]: Plasma protein binding, centrifugal ultrafiltration. It counts as in vitro ADME. The following applies: Sprague-Dawley, rat, Fraction bound to plasma protein, mean ± SD.
Data set [9] in a line: Stability in plasma. The following applies: CD-1, mouse. The class given is in vitro ADME. In outline: as §2
A short description of data set [10]: Thermodynamic solubility, shake-flask method. The class given is physicochemical. To be noted: room temperature. In outline: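 Shake-flask method: excess test compound shaken in solvent at room temperature for 72 h after saturation. Centrifuged (18,879 rcf, 10 min) and filtered through 0.22 μm. Dissolved compound quantified by HPLC-UV, in triplicate.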
Another data set is described as follows: Blood-plasma partition. The class given is in vitro ADME. The following applies: SD rat blood, 1 μM, 37°C, 1 hr, mean ± SEM. In outline:
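Test compound spiked into fresh whole SD rat blood at 1 μM final and held 1 hr at 37°C. Plasma separated by centrifugation (15 min, 4°C, 1750 rcf). Blood and plasma assayed by LC-MS/MS. B/P taken as mean peak-area ratio in blood over plasma. Its SEM was propagated as the square root of summed squared SEM/mean terms, multiplied by B/P.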

A further data set concerns the target T2, CYP1A2 (Homo sapiens, UniProt P05177).
T2 sequence (P05177 1-516): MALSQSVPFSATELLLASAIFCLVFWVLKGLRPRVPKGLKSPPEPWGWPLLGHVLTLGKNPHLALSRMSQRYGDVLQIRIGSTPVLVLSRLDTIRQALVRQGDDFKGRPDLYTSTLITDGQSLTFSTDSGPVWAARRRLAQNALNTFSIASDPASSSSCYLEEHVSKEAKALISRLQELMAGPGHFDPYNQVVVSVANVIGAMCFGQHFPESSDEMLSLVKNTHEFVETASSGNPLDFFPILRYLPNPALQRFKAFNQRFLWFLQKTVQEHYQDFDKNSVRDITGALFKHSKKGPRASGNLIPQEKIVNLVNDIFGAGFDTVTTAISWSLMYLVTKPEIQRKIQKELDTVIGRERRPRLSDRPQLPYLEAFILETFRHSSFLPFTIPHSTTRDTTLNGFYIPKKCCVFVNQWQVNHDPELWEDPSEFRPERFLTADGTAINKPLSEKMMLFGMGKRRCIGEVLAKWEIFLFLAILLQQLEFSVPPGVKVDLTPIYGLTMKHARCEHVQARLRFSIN
The data set can be described thus: CYP reaction phenotyping with rhCYP. The class given is in vitro ADME. In outline:
as §3

A short description of data set [11]: Solution state pH stability in USP buffers. The class given is physicochemical. The following applies: aqueous media pH 1-10, 37°C, up to 48 hrs. In outline:
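Test compound added from DMSO to USP buffers with 0.2% v/v Tween 80: 0.2 M HCl (pH 1–2), 0.2 M acetate (pH 3–5), 0.2 M phosphate (pH 6–8), carbonate (pH 9–10). Held in a 37°C water bath. Aliquots at set times assayed by HPLC-UV for compound remaining. Degradation rate constant derived per buffer.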

Data set [12] in a line: Stability in plasma. To be noted: SD, rat. It counts as in vitro ADME. In outline:
as §2

A further data set has as its target CYP2D6 (Homo sapiens, UniProt P10635). The data set can be described thus: CYP reaction phenotyping with rhCYP. The class given is in vitro ADME. The procedure, abridged: as §3
The nature of data set [13]: Stability in plasma. The class given is in vitro ADME. The following applies: rhesus, monkey. The procedure, abridged:
as §2

The conditions of data set [14]: in vivo pharmacokinetic studies; cited from earlier work.
Data set [15] in a line: Human hepatic clearance by single species scaling using liver blood flow. The following applies: single species (SD rat) scaling of in vivo clearance and liver blood flow.
For data set [16] the following is noted: cited from earlier work.
For data set [17], the system named is MtMetAPs (MtMetAP1a and MtMetAP1c). The following applies: both MtMetAPs over human MetAPs; cited from earlier work.
For data set [18] the following is noted: cited from earlier work. The source holds these as a separate data set.

Values after ≈ are worked out from the molar mass of the structure shown. Values joined by “and” are separate entries in the source; they are usually repeats but may differ in a detail not shown here. Equal entries are not always repeated. “Also recorded” adds a separate entry of the source. Some results are limits rather than exact numbers.

Chain of CYP2D6 (P10635 whole entry): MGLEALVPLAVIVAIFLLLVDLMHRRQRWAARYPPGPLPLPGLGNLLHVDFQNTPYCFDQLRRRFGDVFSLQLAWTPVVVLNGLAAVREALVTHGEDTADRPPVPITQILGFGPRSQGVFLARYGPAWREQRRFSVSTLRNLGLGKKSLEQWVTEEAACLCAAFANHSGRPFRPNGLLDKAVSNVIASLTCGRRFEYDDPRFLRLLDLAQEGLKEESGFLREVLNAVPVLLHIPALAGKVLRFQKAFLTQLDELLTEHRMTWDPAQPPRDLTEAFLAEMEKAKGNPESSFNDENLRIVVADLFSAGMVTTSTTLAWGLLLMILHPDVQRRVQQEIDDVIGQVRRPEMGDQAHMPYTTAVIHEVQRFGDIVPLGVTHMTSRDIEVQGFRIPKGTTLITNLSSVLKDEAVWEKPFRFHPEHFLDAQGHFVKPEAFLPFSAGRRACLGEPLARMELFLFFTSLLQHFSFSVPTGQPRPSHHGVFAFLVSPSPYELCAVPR

As to `Oc1c(Br)cc(Cl)c2cccnc12` [CLBQ14, 7-bromo-5-chloroquinolin-8-ol], the share remaining at 1 h, 3 µM in [1] was 35.5 ± 0.33%; in data set [3] it was 3.7 ± 1.36%; in data set [5], 17.5 ± 0.86%; in [6], 26.8 ± 2.37%. Further, the recovery at 4 h, 1 μM was 103.7 ± 0.99% in the data set “Stability in plasma [2]”, 97.6 ± 2.27% in the data set “Stability in plasma [9]”, 101 ± 13% in “Stability in plasma [12]” and 105 ± 4.25% in “Stability in plasma [13]”. Besides, the “Contribution to metabolism of CLBQ14” value on CYP2C8 is given as “may also be a contributor”; at CYP1A2 (rhCYP1A2) it was “metabolized primarily; also recorded: primary contributors”; on CYP2D6 (rhCYP2D6), “primary contributors”. Moreover, the time of peak concentration (Tmax) in data set [4] (po, 20 mg/kg) was 30 min; in data set [4] (sc, 10 mg/kg) it was approximately 55 min. Further, in data set [7], the “Potency against aged non-growing Mtb” value is listed as “increased potency”. For the same molecule, in data set [7] (replicating Mtb), the “Potency against replicating Mtb” value was “great potency”. In [8] (5 μg/mL), this molecule gave a fraction unbound at 1 h, 5 μg/mL of 0.09. Further, the fraction unbound at 1 h, 50 μg/mL in data set [8] (50 μg/mL) was 0.017. For the same molecule, the Solubility in data set [10] (water (pH 7)) was 70 µg/mL (≈ 271 µM). In data set [10] (water, pH 7, Solubility), this molecule showed a solubility at 72 h of less than 70 µg/mL. In the data set “Blood-plasma partition”, the “Blood-plasma (B/P) ratio” value was 0.83 and 0.83 ± 0.03. The CLBQ14 turnover entry on CYP1A2 (rhCYP1A2, 1 µM, 37°C, 60 mins) is “greater than 50%”; on CYP2D6 (rhCYP2D6, 1 µM, 37°C, 60 mins), “greater than 50%”. For the same molecule, the “Stability in aqueous media” value in data set [11] is listed as “relatively stable”. Also, in [14], the “Administered dose excreted unchanged in urine” value is on record as 0.01%. For the same molecule, in data set [15], the “Human hepatic clearance (ClH, human) predicted” value was 11.5 mL/min/kg. In addition, the “calculated log P” value in data set [16] (25°C / room temperature) is recorded as 3.92 ± 0.39. In addition, in [16] (25°C), the “calculated pKa” value is listed as 2.23 ± 0.30. The “Selectivity for MtMetAPs over human MetAPs” value in data set [17] was “great selectivity”.
On to `CCOCCOCCO` [Transcutol HP], for which the NOAEL in data set [18] (5% solution administered orally to rats for 90 days) is listed as 1%. Also, the LD50 in [18] (acute administration) was more than 5000 mg/kg.

What is called amount remaining is the share of the starting amount still present when the sample was taken. What is called Tmax is the time from dosing to the highest level. For orientation: fraction unbound means free concentration divided by total concentration. What is called Solubility is the dissolved amount per volume that the medium holds. Usually solubility stands for the concentration that dissolves in the medium under given conditions. Usually NOAEL stands for the highest dose or exposure tested at which no adverse effect was seen. One may read the LD50 as the dose expected to kill half of the subjects tested.
